Columns and labels:
G-361 [1] = assay: Cytotoxicity against human G361 cells pretreated for 4 hrs followed by light irradiation of 10 J/cm2 at 414 nm measured after 68 hrs by MTT assay; type: functional, cell-based; settings: G-361, light or radiation study
How it was run: (§1)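 Cells grown in phenol red-free DMEM with 10 % FBS, penicillin/streptomycin, 37 °C, 5 % CO₂. Compound added 24 h after plating and incubated 4 h. Irradiated cells received 414 nm LED light at 20 mW/cm², 10 J/cm², then were incubated 20 h or 68 h more. Dark plates were run in parallel without irradiation. MTT was added for 4 h, formazan dissolved in 10 % SDS, absorbance read at 570 nm. EC50 ± SD.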

G-361 [2] = assay: Cytotoxicity against human G361 cells under dark condition measured after 72 hrs by MTT assay; type: functional, cell-based; settings: G-361, 72 h; how it was run: as §1
[3] = Cytotoxicity against human BJ cells under dark condition measured after 72 hrs by MTT assay; type: toxicity, cell-based; how it was run: as §1

Row | Compound | EC50 (G-361 [1]) [µM] | EC50 (G-361 [2]) [µM] | EC50 at 72 h [3] [µM]
1 | CC1(C)C(/C=C/c2cccc(C#N)c2)=Nc2ccc3ccccc3c21 | 0.9 | 3.7 | –
2 | CCN(CC)c1ccc(/C=C/C2=Nc3ccc4ccccc4c3C2(C)C)cc1 | > 10 | > 10 | –
3 | CC1(C)C(/C=C/c2cccc([N+](=O)[O-])c2)=Nc2ccc3ccccc3c21 | 0.4 | 2.9 | 5
4 | CC1(C)C(/C=C/c2ccc(Br)cc2)=Nc2ccc3ccccc3c21 | 1.3 | 7.6 | > 10
5 | CN(C)c1ccc(/C=C/C2=Nc3ccc4ccccc4c3C2(C)C)cc1 | > 10 | > 10 | –
6 | CC1(C)C(/C=C/c2ccccc2)=Nc2ccc3ccccc3c21 | 2.8 | 6.5 | –
7 | CC1(C)C(/C=C/c2ccc([N+](=O)[O-])cc2)=Nc2ccc3ccccc3c21 | 0.8 | 5.7 | 6
8 | CC1(C)C(/C=C/c2cccc(C(F)(F)F)c2)=Nc2ccc3ccccc3c21 | 1.3 | 7.6 | > 10
9 | COc1ccc(/C=C/C2=Nc3ccc4ccccc4c3C2(C)C)cc1 | 5.2 | 9.5 | –
10 | CC1(C)C(/C=C/c2cc([N+](=O)[O-])ccc2Cl)=Nc2ccc3ccccc3c21 | 7.9 | > 10 | –
11 | CC1(C)C(/C=C/c2ccc(F)c(C#N)c2)=Nc2ccc3ccccc3c21 | 1.4 | 6.9 | –
12 | CC1(C)C(/C=C/c2ccccc2[N+](=O)[O-])=Nc2ccc3ccccc3c21 | 1.1 | 7.8 | > 10
13 | CC1(C)C(/C=C/c2ccc(C#N)c(F)c2)=Nc2ccc3ccccc3c21 | 0.6 | 6.2 | 7.2
14 | CC1(C)C(/C=C/c2ccc(F)c([N+](=O)[O-])c2)=Nc2ccc3ccccc3c21 | 1.8 | 7.9 | –
15 | CC1(C)C(/C=C/c2ccc(C(F)(F)F)cc2)=Nc2ccc3ccccc3c21 | 0.9 | 4 | –
16 | CC1(C)C(/C=C/c2ccc(Cl)c([N+](=O)[O-])c2)=Nc2ccc3ccccc3c21 | 0.3 | 7.2 | > 10
17 | CC1(C)C(/C=C/c2ccc(C#N)cc2)=Nc2ccc3ccccc3c21 | 0.5 | 5.1 | 6.7
18 | Cc1ccc(/C=C/C2=Nc3ccc4ccccc4c3C2(C)C)cc1[N+](=O)[O-] | 0.9 | 6.6 | 8
19 | CC1(C)C(/C=C/c2cc(C(F)(F)F)cc(C(F)(F)F)c2)=Nc2ccc3ccccc3c21 | 1.3 | > 10 | > 10
20 | CC1(C)C(/C=C/c2ccc(F)cc2)=Nc2ccc3ccccc3c21 | 4.1 | 7.3 | –
